# In ChEMBL document CHEMBL1145060, “Synthesis and evaluation of pharmacological properties of novel annelated 2,3-benzodiazepine derivatives” (2003):
# Tests used:
# [1] = Anticonvulsant activity against Audiogenic seizures in DBA/2 mice was observed in clonic phase after intraperitoneal injection; assay type: functional; details: Mus musculus, ip
# In short: (§1)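 Compound given intraperitoneally to DBA/2 mice 30 min before audiogenic seizure testing; clonic and tonic phases scored. ED50 (μmol/kg) with 95% confidence limits calculated by Litchfield and Wilcoxon.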
# [2] = Anticonvulsant activity against Audiogenic seizures in DBA/2 mice was observed in tonic phase after intraperitoneal injection; assay type: functional; details: Mus musculus, ip; in short: as §1
# [3] = Anticonvulsant activity against in MES was observed in mice after intraperitoneal injection; assay type: functional; details: Mus musculus, ip
# In short: (§2)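 Swiss mice dosed ip 45 min before seizure induction by maximal electroshock (MES) or pentylenetetrazole (PTZ). ED50 (μmol/kg) with 95% confidence limits by Litchfield and Wilcoxon method.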
# [4] = Anticonvulsant activity against PTZ induced seizures was observed in mice after intraperitoneal injection; assay type: functional; details: Mus musculus, ip; in short: as §2
# [5] = Anticonvulsant activity against AMPA-induced seizures in DBA/2 mice was observed in tonic phase after intraperitoneal injection; assay type: functional; details: Mus musculus, ip
# In short: (§3)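 DBA/2 mice given compound intraperitoneally, then challenged with AMPA to induce seizures; clonic and tonic phases scored separately. ED50 (μmol/kg) with 95% confidence limits by Litchfield and Wilcoxon method.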
# [6] = Anticonvulsant activity against Audiogenic seizures in DBA/2 mice was observed in tonic phase after pretreatment with Aniracetam; assay type: functional; details: Mus musculus
# In short: (§4)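 Audiogenic seizure test in DBA/2 mice, clonic and tonic phases; aniracetam 50 nmol given icv 60 min before testing, together with ip compound. ED50 with 95% confidence limits by Litchfield and Wilcoxon method.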
# [7] = Anticonvulsant activity against AMPA-induced seizures in DBA/2 mice was observed in clonic phase after intraperitoneal injection; assay type: functional, Mus musculus; in short: as §3
# [8] = Anticonvulsant activity against Audiogenic seizures in DBA/2 mice was observed in clonic phase after pretreatment with Aniracetam; assay type: functional; details: Mus musculus; in short: as §4
# [9] = Mus musculus, ip, read-out: ED50
Structure (SMILES),ED50 [1],ED50 [2],ED50 [3],ED50 [4],ED50 [5],ED50 [6],ED50 [7],"ED50 [7, 9]",ED50 [8]
COc1cc2c(cc1OC)C(c1ccc(Cl)cc1)=Nn1c(n[nH]c(=O)c1=O)C2,37.4 µmol/kg,33 µmol/kg,,,,,,,
COc1cc2c(cc1OC)C(c1ccc(Br)cc1)=Nn1c(n[nH]c(=O)c1=O)C2,76.6 µmol/kg,54.6 µmol/kg,,,,,,,
COc1cc2c(cc1OC)C(c1ccccc1)=Nn1c(n[nH]c(=O)c1=O)C2,33.6 µmol/kg,17.9 µmol/kg,36.6 µmol/kg,57.6 µmol/kg,,,,,
COc1cc2c(cc1OC)C(c1ccc(N)cc1)=Nn1c(n[nH]c(=O)c1=O)C2,59.3 µmol/kg,52.8 µmol/kg,,,,,,,
COc1cc2c(cc1OC)C(c1ccc(N)cc1)=NNC(=O)C2,15 µmol/kg,,,,25 µmol/kg,56.2 µmol/kg,,,
COc1cc2c(cc1OC)C(c1cccc([N+](=O)[O-])c1)=Nn1c(n[nH]c(=O)c1=O)C2,> 120 µmol/kg,88.9 µmol/kg,,,,,,,
COc1cc2c(cc1OC)C(c1cccc(N)c1)=Nn1c(n[nH]c(=O)c1=O)C2,74.5 µmol/kg,57.7 µmol/kg,,,,,,,
COc1cc2c(cc1OC)C(c1ccc([N+](=O)[O-])cc1)=Nn1c(n[nH]c(=O)c1=O)C2,60 µmol/kg,25.7 µmol/kg,,,,,,,
COc1cc2c(cc1OC)C(c1ccc(F)cc1)=Nn1c(n[nH]c(=O)c1=O)C2,39.2 µmol/kg,28 µmol/kg,37.8 µmol/kg,63.2 µmol/kg,,,,,
COc1cc2c(cc1OC)C(c1ccc(Cl)cc1)=Nn1c(O)nnc1C2,28.8 µmol/kg,14.1 µmol/kg,,33.1 µmol/kg,,71.8 µmol/kg,46.8 µM/kg,46.8 µmol/kg,87.8 µmol/kg
COc1cc2c(cc1OC)C(c1ccc(Br)cc1)=Nn1c(O)nnc1C2,3.65 µmol/kg,1.34 µmol/kg,5.93 µmol/kg,13.8 µmol/kg,,7.87 µmol/kg,17.7 µM/kg,17.7 µmol/kg,18.6 µmol/kg
CC1=NN=C(c2ccc(N)cc2)c2cc3c(cc2C1)OCO3 [GYKI-52466],,,,,,100 µmol/kg,,57.5 µmol/kg,
CC(=O)N1N=C(c2ccc(N)cc2)c2cc3c(cc2C[C@H]1C)OCO3 [TALAMPANEL],,9.7 µmol/kg,28.8 µmol/kg,56.3 µmol/kg,,,,44.2 µmol/kg,
